From ChEMBL document CHEMBL5042520, “Design, synthesis and in vitro evaluation of novel SARS-CoV-2 3CLpro covalent inhibitors” (Eur J Med Chem, 2022) come the findings set out here.

Biological target in the first assay: not listed separately
As to the kind of experiment: Inhibition of SARS-CoV-2 3CL protease using DABCYL-KTSAVLQ-SGFRKME-EDANS as substrate preincubated with enzyme for 30 mins followed by substrate addition and measured after 1 hr by fluorescence spectrophotometry. Set-up: species or system Severe acute respiratory syndrome coronavirus 2.
Details: not given
As usually defined, the IC50 is the concentration at which inhibition is half-maximal. Read a low IC50 as greater potency. For the compound `CC#CC(=O)N(c1ccc(OC(F)F)cc1)C(C(=O)NC1CCCCC1)c1cccnc1` (centres undefined), the IC50 was 45.1 µM.
Still for that read-out and setting: next, `CC#CC(=O)N(c1ccc(C(C)(C)C)cc1)C(C(=O)NC1CCCCC1)c1cccnc1` (centres undefined): 5.3 µM.
Same read-out and setting: next, `C=CS(=O)(=O)N(c1ccc(C(C)(C)C)cc1)C(C(=O)N[C@@H](C)c1ccccc1)c1cccnc1` (mixture of isomers; 14h) [listing 1 of 2 here]: 6 µM.
With `CC(C)(C)c1ccc(N(C(=O)C(=O)C(F)(F)F)C(C(=O)NC2CCCCC2)c2cccnc2)cc1` (centres undefined), inhibition was half-maximal at 12.4 µM (IC50).
Same read-out and setting: then `C=CS(=O)(=O)N(c1ccc(C(C)(C)C)cc1)C(C(=O)NCCc1ccc(OC)cc1)c1cccnc1` (centres undefined), with 0.28 µM.
As to `C=CS(=O)(=O)N(c1ccc(C(C)(C)C)cc1)C(C(=O)NC1CCN(Cc2ccccc2)CC1)c1cccnc1` (centres undefined), half-maximal inhibition (IC50) was put at 0.22 µM.
The same measure, in the same setting: next, `CC(=O)C(=O)N(c1ccc(C(C)(C)C)cc1)C(C(=O)NC1CCCCC1)c1cccnc1` (centres undefined): 5.2 µM; `CC(C)(C)c1ccc(N(C(=O)CCl)C(C(=O)NC2CCCCC2)c2ccncc2)cc1` (centres undefined): 0.84 µM; `CC(C)(C)c1ccc(N(C(=O)CCl)C(C(=O)NCc2ccccc2)c2cccnc2)cc1` (centres undefined): 0.92 µM.
For `CC#CC(=O)N(c1ccc(C(C)(C)C)cc1)C(C(=O)NCc1ccccc1)c1cccnc1` (centres undefined), the IC50 was above 30 µM.
On the same count and under the same terms, then `C=CS(=O)(=O)N(c1ccc(C(C)(C)C)cc1)C(C(=O)N[C@@H](C)c1ccccc1)c1cccnc1` (mixture of isomers; 14g) [listing 1 of 2 here], with 0.32 µM.

For a further assay, the system named is Severe acute respiratory syndrome coronavirus 2. As to the kind of experiment: Inhibition of SARS-CoV-2 3CL protease at 50 uM using DABCYL-KTSAVLQ-SGFRKME-EDANS as substrate preincubated with enzyme for 30 mins followed by substrate addition and measured after 1 hr by fluorescence spectrophotometry relative to control. Particulars: time 1.5 hrs. The essentials: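 SARS-CoV-2 3CLpro was expressed in E. coli BL21(DE3) and purified on a HisTrap column. Enzyme at 150 nM (114 nM after inhibitor addition) in assay buffer with 1 mM DTT was preincubated 30 min at room temperature with 50 μM final compound from DMSO. Then 11.76 μM final substrate was added. Fluorescence (ex 360/em 460 nm) was followed for ≥1 h. Initial slopes were compared with a DMSO control. Run in duplicate.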
One may read the inhibition as the relative decrease from the control value, in per cent. A low value points to little suppression. The compound `CC#CC(=O)N(c1ccc(OC(F)F)cc1)C(C(=O)NC1CCCCC1)c1cccnc1` (centres undefined) returned an inhibition of 77%.
Compound `CC#CC(=O)N(c1ccc(C(C)(C)C)cc1)C(C(=O)NC1CCCCC1)c1cccnc1` (centres undefined) registered an inhibition above 95%.
Same read-out and setting: then `CC#CC(=O)N(c1ccc(C(C)(C)C)cc1)C(C(=O)NC1CCCCC1)c1cnc2ccccc2c1` (centres undefined), with 80%; and `C=CS(=O)(=O)N(c1ccc(C(C)(C)C)cc1)C(C(=O)N[C@@H](C)c1ccccc1)c1cccnc1` (mixture of isomers; 14h) [listing 2 of 2 here], with above 95%.
On the same count and under the same terms, next, `CC(C)(C)c1ccc(N(C(=O)CCl)C(C(=O)NC2CCCCC2)c2ccsc2)cc1` (centres undefined): 22%.
For the compound `CC(C)(C)c1ccc(N(C(=O)C2=CCCC2)C(C(=O)NC2CCCCC2)c2nc3ccccc3s2)cc1` (centres undefined), the inhibition is below 5%.
The same measure, in the same setting: next, `C/C=C(\C)C(=O)N(c1ccc(C(C)(C)C)cc1)C(C(=O)NC1CCCCC1)c1cccnc1` (centres undefined): 47%; `CC(C)(C)c1ccc(N(C(=O)C(=O)C(F)(F)F)C(C(=O)NC2CCCCC2)c2cccnc2)cc1` (centres undefined): 77%.
On the same count and under the same terms, next, `C=CC(=O)N(c1ccc(C(C)(C)C)cc1)C(C(=O)NC1CCCCC1)c1cccnc1` (centres undefined): 84%; `C=CS(=O)(=O)N(c1ccc(C(C)(C)C)cc1)C(C(=O)NCCc1ccc(OC)cc1)c1cccnc1` (centres undefined): above 95%.
Same read-out and setting: then `CC(C)(C)c1ccc(N(C(=O)C2=CCCC2)C(C(=O)NC2CCCC2)c2cccnc2)cc1` (centres undefined), with 16%; and `CC(=O)N(c1ccc(C(C)(C)C)cc1)C(C(=O)NC(C)(C)C)c1cccnc1` (centres undefined), with below 5%; and `C=CS(=O)(=O)N(c1ccc(C(C)(C)C)cc1)C(C(=O)NC1CCN(Cc2ccccc2)CC1)c1cccnc1` (centres undefined), with above 95%.
In turn, `CC(C)(C)c1ccc(N(C(=O)C2=CCCC2)C(C(=O)NC2CCCCC2)c2ccsc2)cc1` (centres undefined) had an inhibition of 22%.
Same read-out and setting: next, `CC(=O)C(=O)N(c1ccc(C(C)(C)C)cc1)C(C(=O)NC1CCCCC1)c1cccnc1` (centres undefined): 92%.
On to `CC#CC(=O)N(c1ccc(OC)cc1)C(C(=O)NC1CCCCC1)c1cccnc1` (centres undefined), for which the inhibition was 39%.
Still for that read-out and setting: next, `CC(C)(C)c1ccc(N(C(=O)CCl)C(C(=O)NC2CCCCC2)c2ccncc2)cc1` (centres undefined): above 95%; `CC(C)(C)c1ccc(N(C(=O)CCl)C(C(=O)NCc2ccccc2)c2cccnc2)cc1` (centres undefined): above 95%; `CC(C)(C)c1ccc(N(C(=O)C2=CCCC2)C(C(=O)NC2CCCCC2)c2cncnc2)cc1` (centres undefined): 38%.
Take `N#CCNC(C(=O)NC1CCCCC1)c1cccnc1` (centres undefined): the inhibition turned out to be 25%.
In turn, `C=C(C)C(=O)N(c1ccc(C(C)(C)C)cc1)C(C(=O)NC1CCCCC1)c1cccnc1` (centres undefined) had an inhibition of 30%.
In turn, `CC#CC(=O)NC(C(=O)NC1CCCCC1)c1cccnc1` (centres undefined) gave an inhibition of 10%.
Turning to `CC#CC(=O)N(Cc1ccccc1)C(C(=O)NC1CCCCC1)c1cccnc1` (centres undefined), the inhibition was below 5%.
Same read-out and setting: then `CC#CC(=O)N(c1cccc(NC(C)=O)c1)C(C(=O)NC1CCCCC1)c1cccnc1` (centres undefined), with 43%; and `CC#CC(=O)N(c1ccc(C(C)(C)C)cc1)C(C(=O)NCc1ccccc1)c1cccnc1` (centres undefined), with 69%.
Still for that read-out and setting: next, `CC(C)(C)c1ccc(N(C(=O)C2=CCCC2)C(C(=O)NC2CCCCC2)c2cnc[nH]2)cc1` (centres undefined): 24%; `CC#CC(=O)N(c1ccc(NC(C)=O)cc1)C(C(=O)NC1CCCCC1)c1cccnc1` (centres undefined): 23%; `CC(C)(C)c1ccc(N(C(=O)C2=CCCC2)C(C(=O)NC2CCCCC2)c2cnc3ccccc3c2)cc1` (centres undefined): 18%.
The same measure, in the same setting: next, `CC(C)(C)c1ccc(NC(C(=O)NC2CCCCC2)c2cccnc2)cc1` (centres undefined): 28%; `CC(C)(C)c1ccc(N(C(=O)C2=CCCC2)C(C(=O)NC2CCCCC2)c2cccnc2)cc1` (centres undefined): 55%; `CC(C)(C)c1ccc(N(CC#N)C(C(=O)NC2CCCCC2)c2cccnc2)cc1` (centres undefined): below 5%.
Compound `CC(C)(C)c1ccc(N(C(=O)C2=CCCC2)C(C(=O)NC2CCCCC2)c2ccncc2)cc1` (centres undefined) showed an inhibition of 19%.
Still for that read-out and setting: then `CCOC(=O)N(c1ccc(C(C)(C)C)cc1)C(C(=O)NC1CCCCC1)c1cccnc1` (centres undefined), with 35%.
Still for that read-out and setting: then `C/C=C/C(=O)N(c1ccc(C(C)(C)C)cc1)C(C(=O)NC1CCCCC1)c1cccnc1` (centres undefined), with 63%; and `CC(C)(C)c1ccc(N(C(=O)C2=CCCCC2)C(C(=O)NC2CCCCC2)c2cccnc2)cc1` (centres undefined), with 52%; and `C/C=C/C(=O)N(c1ccc(C(C)(C)C)cc1)C(C(=O)NC1CCCCC1)c1ccncc1` (centres undefined), with 24%.
Regarding `CC(=O)N(c1ccc(C(C)(C)C)cc1)C(C(=O)NC1CCCCC1)c1cccnc1` (centres undefined), the inhibition was found to be 25%.
As to `CC#CC(=O)N(c1ccc(C(C)(C)C)cc1)C(C(=O)NC1CCCCC1)c1nc2ccccc2s1` (centres undefined), the inhibition worked out at 54%.
On to `C/C=C/C(=O)N(c1ccc(C(C)(C)C)cc1)C(C(=O)NC(C)(C)C)c1cccnc1` (centres undefined), for which the inhibition came out at 33%.
Same read-out and setting: next, `C=CC(=O)N(c1ccc(C(C)(C)C)cc1)C(C(=O)NC(C)(C)C)c1cccnc1` (centres undefined): 68%.
As to `CC#CC(=O)N(c1ccc(C(C)(C)C)cc1)C(C(=O)NC1CCCCC1)c1cn[nH]c1` (centres undefined), the inhibition was found to be 19%.
Turning to `CC(C)(C)c1ccc(N(C(=O)/C=C/c2ccccc2)C(C(=O)NC2CCCCC2)c2cccnc2)cc1` (centres undefined), the inhibition was 44%.
Same read-out and setting: then `CC#CC(=O)N(c1ccc(C(C)(C)C)cc1)C(CN1CC(=O)NC1=O)C(=O)NC1CCCCC1` (centres undefined), with 10%.
On the same count and under the same terms, next, `O=C(NC1CCCCC1)C(c1cccnc1)N1CCC1=O` (centres undefined): below 5%.
As to `CC#CC(=O)N(c1ccc(F)cc1)C(C(=O)NC1CCCCC1)c1cccnc1` (centres undefined), the inhibition came out at 65%.
Still for that read-out and setting: next, `CC(C)(C)c1ccc(N(C(=O)c2c[nH]cn2)C(C(=O)NC2CCCCC2)c2cccnc2)cc1` (centres undefined): above 95%; `CC(C)(C)c1ccc(N(C(=O)CF)C(C(=O)NC2CCCCC2)c2cccnc2)cc1` (centres undefined): 30%; `CC(=O)C(=O)N(c1cccc(C)c1)C(C(=O)NC1CCCCC1)c1cccnc1` (centres undefined): below 5%.
The same measure, in the same setting: next, `CC(C)(C)NC(=O)C(c1cccnc1)N(C(=O)c1ccco1)c1ccc(C(C)(C)C)cc1` (centres undefined): above 95%; `CC(C)(C)c1ccc(N(C(=O)C2=CCCC2)C(C(=O)NC2CCCCC2)c2cncc3ccccc23)cc1` (centres undefined): below 5%.
The same measure, in the same setting: then `C=CS(=O)(=O)N(c1ccc(C(C)(C)C)cc1)C(C(=O)N[C@@H](C)c1ccccc1)c1cccnc1` (mixture of isomers; 14g) [listing 2 of 2 here], with above 95%.
The compound `CCOC(=O)/C=C/C(=O)N(c1ccc(C(C)(C)C)cc1)C(C(=O)NC1CCCCC1)c1cccnc1` (centres undefined) gave an inhibition of 59%.
Still for that read-out and setting: next, `CC#CC(=O)N(c1ccc(C(C)(C)C)cc1)C(C(=O)NC1CCCCC1)c1csc2ccccc12` (centres undefined): 57%.
